Data set [1] is described as follows: Clearance in rat at 2 mg/kg, iv. In kind it is ADME, organism-based. The conditions noted are these: in vivo. Also noted: dose 2 mg/kg, route intravenous. An outline of the steps:
(§1)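 Intravenous dosing in DMSO at 2 mg/kg.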

Data set [2] in a line: Oral bioavailability in rat at 10 mg/kg. In kind it is ADME, organism-based. The settings on record: in vivo. An outline of the steps:
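Oral dosing in 1% methylcellulose at 10 mg/kg.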

The nature of data set [3]: Half life in rat at 2 mg/kg, iv. The class given is ADME, organism-based. Also noted: dose 2 mg/kg, route intravenous. The conditions noted are these: in vivo. An outline of the steps:
as §1

Data set [4] is described as follows: Partition coefficient, log P at pH 7.4. The class given is physicochemical. The settings on record: octanol/water. An outline of the steps: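 A methanol solution of compound is partitioned between octanol and pH 7.4 KH2PO4/NaOH aqueous buffer, and both layers are quantified by HPLC-UV. Log P = log[(octanol area × octanol dilution)/(buffer area × buffer dilution)].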

Data set [5] concerns Human immunodeficiency virus 1. In words: Antiviral activity against HIV1 3b in human MT4 cells assessed as decrease in HIV1 p24 core antigen in presence of 10% fetal bovine serum. The class given is functional. An outline of the steps:
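HIV-1 IIIb replication in MT-4 human T-lymphoid cells, cultured with 10% FBS across increasing inhibitor concentrations. Read-out is the decrease in p24 core antigen. IC95 is the concentration giving 95% inhibition of viral growth relative to control.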

In data set [6] the target is Human immunodeficiency virus type 1 integrase (Human immunodeficiency virus 1, UniProt Q7ZJM1). Briefly: Inhibition of recombinant HIV1 integrase strand transfer activity using immobilized DNA substrate. An outline of the steps: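 Recombinant HIV integrase (100 nM) preassembled on immobilized oligonucleotides, with 0.5 nM DNA, in a strand transfer read-out. Values are means of at least two experiments. The lower limit of accuracy is about 5 nM, with SD approximately twofold.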

Data set [7] can be described thus: Protein binding in human plasma at pH 7.4. The class given is ADME, cell-free. The settings on record: read-out: PPB (converted). The essentials:
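Binding to human plasma (primarily albumin) measured by HPLC with UV detection, in pH 7.4 buffer at room temperature. Each value is the average of three determinations.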

Data set [8] relates to Human immunodeficiency virus 1. In words: Antiviral activity against HIV1 3b in human MT4 cells assessed as decrease in HIV1 p24 core antigen in presence of 50% normal human serum.

The text below walks through data of ChEMBL document CHEMBL1144197, “Synthesis of 5-(1-H or 1-alkyl-5-oxopyrrolidin-3-yl)-8-hydroxy-[1,6]-naphthyridine-7-carboxamide inhibitors of HIV-1 integrase” (Bioorg Med Chem Lett, 2008).

Human immunodeficiency virus type 1 integrase, sequence (Q7ZJM1 whole entry): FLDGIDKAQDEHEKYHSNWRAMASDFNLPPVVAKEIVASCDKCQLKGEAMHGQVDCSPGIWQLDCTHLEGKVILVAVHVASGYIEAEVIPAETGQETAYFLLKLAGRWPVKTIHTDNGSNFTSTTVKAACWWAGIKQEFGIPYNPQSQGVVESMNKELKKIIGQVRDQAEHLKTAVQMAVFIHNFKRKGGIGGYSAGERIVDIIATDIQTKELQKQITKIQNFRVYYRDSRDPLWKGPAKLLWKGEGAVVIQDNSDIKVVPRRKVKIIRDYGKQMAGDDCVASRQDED

Regarding `CN(C)C(=O)CN1CC(c2nc(C(=O)NCc3ccc(F)cc3)c([O-])c3ncccc23)CC1=O.[Na+]` (stereo not given), in data set [1], the clearance (in general, a measure of how efficiently the substance is removed, as volume per time) turned out to be 23.4 mL/min/kg. Further, the bioavailability (commonly the share of a dose that reaches the circulation, judged against a reference dose that is usually intravenous) in data set [2] was 5%. Further, in data set [3], the half-life (as a rule, how long it takes for the measured level to halve) is 204 min.

Regarding `CC(C)N1CC(c2nc(C(=O)NCc3ccc(F)cc3)c(O)c3ncccc23)CC1=O` (stereo not given), in data set [4], the logD (as a rule, the decadic logarithm of the distribution of all forms, ionised or not, between an organic phase and buffer at a given pH) amounted to 2.7. Further, in data set [5], the IC95 (as a rule, the concentration at which the effect reaches the 95% level) is listed as 31 nM. Moreover, the IC50 – broadly, the concentration that inhibits the measured activity by half – in data set [6] is 40 nM. The fraction unbound in data set [7] was 0.022. Besides, in data set [8], the “Antiviral potency (p24 reduction)” value is 125 nM.

Turning to `CN1CC(c2nc(C(=O)NCc3ccc(F)cc3S(C)(=O)=O)c(O)c3ncccc23)CC1=O` (stereo not given), the logD in data set [4] was 1.6. This compound gave a clearance in data set [1] of 17.2 mL/min/kg. In data set [2], this compound registered a bioavailability of 4%. The IC95 in data set [5] was 31 nM. Further, the IC50 in data set [6] came to 123 nM. This compound gave a half-life in data set [3] of 40.2 min. For the same compound, in data set [7], the fraction unbound was 0.03. Besides, the “Antiviral potency (p24 reduction)” value in data set [8] stood at 63 nM.

In data set [4], `CN(C)C(=O)CN1CC(c2nc(C(=O)NCc3ccc(F)cc3)c(O)c3ncccc23)CC1=O` (stereo not given) showed a logD of 1.8. The IC95 in data set [5] stood at 31 nM. Besides, the IC50 in data set [6] was 33 nM. The fraction unbound in data set [7] was 0.052. Moreover, the “Antiviral potency (p24 reduction)” value in data set [8] was determined as 63 nM.

Consider `CCN1CC(c2nc(C(=O)NCc3ccc(F)cc3S(C)(=O)=O)c(O)c3ncccc23)CC1=O` (stereo not given), for which the logD in data set [4] was 1.9. Moreover, the IC95 in data set [5] came to 38 nM. Also, in data set [6], the IC50 was 26 nM. Also, the fraction unbound in data set [7] was 0.04. Further, the “Antiviral potency (p24 reduction)” value in data set [8] was found to be 81 nM.

Turning to `CCN1CC(c2nc(C(=O)NCc3ccc(F)cc3)c(O)c3ncccc23)CC1=O` (stereo not given), in data set [4], the logD amounted to 2.7. For the same compound, the IC95 in data set [5] amounted to 16 nM. For the same compound, in data set [6], the IC50 stood at 14 nM. Also, in data set [7], the fraction unbound is 0.011. The “Antiviral potency (p24 reduction)” value in data set [8] is reported as 125 nM.

With `O=C1CC(c2nc(C(=O)NCc3ccc(F)cc3)c(O)c3ncccc23)CN1` (stereo not given), the IC95 in data set [5] is reported as 42 nM. In data set [6], the IC50 was 24 nM. Moreover, the “Antiviral potency (p24 reduction)” value in data set [8] came to 83 nM.

Take `O=C(NCc1ccc(F)cc1)c1ncc2cccnc2c1O`: in data set [5], the IC95 was determined as 1250 nM. Moreover, in data set [7], the fraction unbound was 0.008. The “Antiviral potency (p24 reduction)” value in data set [8] was 5000 nM.

For `CN1CC(c2nc(C(=O)NCc3ccc(F)cc3)c(O)c3ncccc23)CC1=O` (stereo not given), the logD in data set [4] is 2.3. Further, the IC95 in data set [5] stood at 31 nM. In addition, the IC50 in data set [6] amounted to 20 nM. Besides, the fraction unbound in data set [7] was 0.012. Also, the “Antiviral potency (p24 reduction)” value in data set [8] came out at 125 nM.

With `CN1CC(c2nc(C(=O)NCc3ccc(F)cc3)c([O-])c3ncccc23)CC1=O.[Na+]` (stereo not given), the clearance in data set [1] is 2.5 mL/min/kg. In data set [2], this compound yielded a bioavailability of 65%. In data set [3], the half-life is 78 min.
